Experimental findings from article PMC5760799 (Journal of Pharmaceutical Analysis, 2011) are described below.

Series [1] can be described thus: Pharmacokinetic study of PSN-1 in rats after intravenous administration. Conditions: male, Wister, rat, plasma, 3 mg/kg. The series is classed as in vivo. The method, boiled down: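 Six male Wister rats (220–250 g), fasted overnight, received a single iv dose of 3.0 mg/kg. About 0.5 mL of blood was drawn from the ocular vein from 0 to 8 h, with time points split between two groups of three rats. Blood was heparinised, spun at 890g for 10 min and plasma held at –20 °C. Plasma was then precipitated with acetonitrile/0.2% formic acid with thymopentin IS and run by UPLC-MS/MS (SRM). Non-compartmental analysis; mean±SD.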

Series [2] can be described thus: Stability of PSN-1 in rat plasma. The format is in vitro ADME. Conditions: UPLC-MS/MS, n=6.

Ends that are not written are not given here.

Turning to FLSLIPHIVSGVASIAKHF-NH2 [PSN-1], the area under the curve AUC(0-inf) in series [1] is 1760 ± 404 ng·h/mL. In addition, the AUC(0-t) in series [1] came to 1660 ± 356 ng·h/mL. Moreover, in series [1], the highest concentration (Cmax) turned out to be 1290 ± 340 ng/mL. In series [1], the Tmax was 1.02 min. Besides, in series [1], the Vd was 5.23 ± 0.84 L/kg. The substance also had a clearance in series [1] of 29.7 mL/min/kg. Besides, the half-life in series [1] is 2.08 ± 0.31 h. For the same substance, the “Accuracy (RE)” value is reported as −4.9% in series [2] (long term, −20 °C for 10 days, added 0.05 μg/mL); −10.1% in series [2] (long term, −20 °C for 10 days, added 0.2 μg/mL); −1.8% in series [2] (long term, −20 °C for 10 days, added 1.6 μg/mL); 5.2% in series [2] (short term, room temperature for 4 h before processing, added 0.05 μg/mL); −5.5% in series [2] (short term, room temperature for 4 h before processing, added 0.2 μg/mL); −5.3% in series [2] (short term, room temperature for 4 h before processing, added 1.6 μg/mL). The “Accuracy (RE)” value in series [2] (three freeze–thaw cycles (−20 to 25 °C), added 0.05 μg/mL) is −0.8%; in series [2] (three freeze–thaw cycles (−20 to 25 °C), added 0.2 μg/mL) it was 3.4%; in series [2] (three freeze–thaw cycles (−20 to 25 °C), added 1.6 μg/mL), −1.3%.
